Active and inactive are the calls of the source. The calls are words filed in the database; no cut-off is given here.
How the values were obtained:
Homo sapiens [1] = organism: Homo sapiens; experiment: Inhibition of mTORC1 in human MCF7 cells assessed as reduction in 4E-BP1 phosphorylation at Thr37/46 residues at 0.25 to 0.5 uM by Western blot analysis; assay type: cell-based
How it was run: (§1)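 Cells treated with the indicated concentrations, then whole-cell lysates immunoblotted. mTORC1 activity read as S6 and 4E-BP1 phosphorylation; mTORC2 activity read as AKT Ser473 phosphorylation. Blocking in 5% skim milk, primary antibodies at 4 °C overnight, peroxidase-conjugated secondary, ECL detection.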

HeLa [2] = experiment: Inhibition of mTORC1 in human HeLa cells assessed as reduction in 4E-BP1 phosphorylation at Ser65 residues at 0.5 to 1 uM by Western blot analysis; assay type: cell-based; how it was run: as §1
[3] = MRT (0 to infinity) in Sprague-Dawley rat at 20 mg/kg, po administered as single dose by HPLC analysis; assay type: ADME, organism-based; conditions: in vivo
How it was run: (§2)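 Rats fasted overnight, then given a single 20 mg/kg dose either iv or po. Blood collected and centrifuged immediately to obtain plasma. Plasma drug levels measured by HPLC, and pharmacokinetic parameters derived from both routes.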

[4] = Protein binding in rabbit plasma at 4 uM after 4 hrs by equilibrium dialysis method; assay type: ADME, cell-free, Oryctolagus cuniculus; conditions: read-out: PPB (converted)
How it was run: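 Plasma protein binding measured in rabbit and human plasma with compound at 4 μM over a 4 h period; result given as percent bound.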

Rattus norvegicus = experiment: Apparent volume of distribution at steady state in Sprague-Dawley rat at 20 mg/kg, po administered as single dose by HPLC analysis; assay type: ADME, organism-based; conditions: in vivo
How it was run: (§3)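 Rats fasted overnight, then given one 20 mg/kg dose either iv or po. Blood was collected and centrifuged at once to obtain plasma. Plasma drug levels were measured by HPLC, and PK parameters were derived from the concentration-time data.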

HeLa [5] = experiment: Inhibition of mTORC1 in human HeLa cells assessed as reduction in S6 phosphorylation at Ser 240/244 residues at 0.5 to 1 uM by Western blot analysis; assay type: cell-based; how it was run: as §1
[6] = Cmax in Sprague-Dawley rat at 20 mg/kg, po administered as single dose by HPLC analysis; assay type: ADME, organism-based; design: dose 20 mg/kg, route oral; conditions: in vivo; how it was run: as §3
HeLa [7] = experiment: Cell cycle arrest in human HeLa cells assessed as decrease in S-phase at 0.5 to 1 uM after 24 hrs by propidium iodide-staining based flow cytometric analysis; assay type: functional
How it was run: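 Cells were seeded at 5 × 10^5 cells/mL. At 24 h after plating they were treated with increasing concentrations for 24 h, washed in PBS, and fixed in ice-cold 70% ethanol for at least 24 h. They were stained with propidium iodide plus RNase A for 30 min at 37 °C and analysed by flow cytometry for phase distribution.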

Mus musculus [8] = experiment: Down regulation of S6 phosphorylation at Ser240/244 residues in human T47D cells xenografted in BALB/c nude mouse administered via oral gavage after 3 weeks by hematoxylin and eosine staining based light microscopic assay; assay type: functional, cell-based
How it was run: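 Tumours from the oral 3-week T-47D xenograft study were formalin-fixed, paraffin-embedded and cut into 5 μm sections. Sections were deparaffinized, rehydrated and incubated overnight at 4 °C with phospho-specific primary antibody at 1:100. Biotin secondary was applied for 1 h at room temperature, then ABC-peroxidase/DAB with hematoxylin counterstain. Sections were viewed by light microscopy.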

HeLa [9] = experiment: Inhibition of mTORC2 in human HeLa cells assessed as reduction in AKT phosphorylation at Ser473 residues at 0.5 to 1 uM by Western blot analysis; assay type: cell-based; how it was run: as §1
Homo sapiens [10] = organism: Homo sapiens; experiment: Inhibition of mTORC1 in human MCF7 cells assessed as reduction in S6 phosphorylation at Ser 240/244 residues at 0.25 to 0.5 uM by Western blot analysis; assay type: cell-based; how it was run: as §1
HeLa [11] = experiment: Induction of autophagy in human HeLa cells assessed as increase in LC3-2 level at 1 to 2 uM after 48 hrs by Western blot analysis; assay type: functional, cell-based
How it was run: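 Cells were treated for 48 h (2 days) with varying concentrations. Whole-cell lysates were immunoblotted for LC3B-II with β-actin as the internal control. Membranes were blocked in 5% skim milk, incubated with primary antibody overnight at 4 °C, then with peroxidase-conjugated secondary, and developed by ECL.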

Mus musculus [12] = organism: Mus musculus; experiment: Inhibition of full length recombinant mouse PI3K p85alpha/p110alpha E545K mutant at 1 uM relative to control
How it was run: (§4)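 Eurofins KinaseProfiler panel with compound at a single 1 μM concentration. ATP at the Km of each kinase. Result is % inhibition, mean of two independent experiments.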

[13] = molecular target: PI3-kinase p110-delta/p85-alpha (Homo sapiens) (UniProt P27986+O00329); experiment: Inhibition of full length recombinant human PI3K p110delta/p85alpha at 1 uM relative to control; assay type: protein-complex assay; how it was run: as §4
MDA-MB-231 = experiment: Growth inhibition of human MDA-MB-231 cells after 72 hrs by CCK8 assay; assay type: functional, cell-based; conditions: MDA-MB-231, 72 h
How it was run: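 Cells were seeded at 2000–3000 per well and grown 24 h in serum-containing medium. They were then exposed to serially diluted compound for 72 h at 37 °C, 5% CO2. CCK8 reagent was added for 1–4 h and absorbance read at 450 nm. Inhibition = (AC − AS)/(AC − Ab) × 100%. IC50 is the average of at least three independent determinations.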

Mus musculus [14] = experiment: Toxicity in BALB/c nude mouse xenografted with human T47D cells assessed as decrease in body weight at 15 to 60 mg/kg, po administered via gavage for 3 weeks measured during compound dosing; assay type: organism-based; conditions: in vivo, 504 h
How it was run: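 BALB/c nude mice, 6−8 weeks old, injected subcutaneously with 100 μL T-47D cells at 2 × 10^7 per mL in serum-free medium. At 100−120 mm3, randomized to 5 groups of 5: 15, 30 or 60 mg/kg/d, rapamycin 60 mg/kg/d, or vehicle. Dosed daily by intragastric route in DMSO for 3 weeks. Side effects checked daily; body weight every other day.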

[15] = molecular target: PI3K p110 beta/p85 alpha (Homo sapiens) (UniProt P27986+P42338); experiment: Inhibition of full length recombinant human PI3K p110beta/p85alpha at 1 uM relative to control; assay type: protein-complex assay; how it was run: as §4
Sequence of PI3K p110 beta/p85 alpha (Homo sapiens) (P27986 2-724 limits assumed): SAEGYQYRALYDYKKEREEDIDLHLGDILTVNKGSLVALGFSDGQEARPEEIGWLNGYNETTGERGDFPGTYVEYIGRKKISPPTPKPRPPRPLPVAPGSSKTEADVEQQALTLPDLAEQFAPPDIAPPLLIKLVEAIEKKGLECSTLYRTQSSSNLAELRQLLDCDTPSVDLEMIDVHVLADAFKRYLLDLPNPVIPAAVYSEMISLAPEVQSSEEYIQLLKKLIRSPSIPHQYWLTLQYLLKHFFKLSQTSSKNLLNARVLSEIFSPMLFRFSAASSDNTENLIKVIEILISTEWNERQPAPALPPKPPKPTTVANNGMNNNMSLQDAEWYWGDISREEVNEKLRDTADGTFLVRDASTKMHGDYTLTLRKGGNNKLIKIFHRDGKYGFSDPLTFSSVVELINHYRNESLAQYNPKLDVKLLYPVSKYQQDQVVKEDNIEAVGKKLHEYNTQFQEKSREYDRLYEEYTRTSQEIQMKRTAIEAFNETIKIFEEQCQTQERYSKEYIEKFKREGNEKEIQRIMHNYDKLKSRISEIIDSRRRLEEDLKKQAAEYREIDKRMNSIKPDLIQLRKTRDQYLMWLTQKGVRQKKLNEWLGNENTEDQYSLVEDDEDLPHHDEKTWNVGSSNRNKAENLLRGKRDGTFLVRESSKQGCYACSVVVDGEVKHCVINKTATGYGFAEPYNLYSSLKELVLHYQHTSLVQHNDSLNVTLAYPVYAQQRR
Sequence of PI3K p110 beta/p85 alpha (Homo sapiens) (P42338 whole entry partner): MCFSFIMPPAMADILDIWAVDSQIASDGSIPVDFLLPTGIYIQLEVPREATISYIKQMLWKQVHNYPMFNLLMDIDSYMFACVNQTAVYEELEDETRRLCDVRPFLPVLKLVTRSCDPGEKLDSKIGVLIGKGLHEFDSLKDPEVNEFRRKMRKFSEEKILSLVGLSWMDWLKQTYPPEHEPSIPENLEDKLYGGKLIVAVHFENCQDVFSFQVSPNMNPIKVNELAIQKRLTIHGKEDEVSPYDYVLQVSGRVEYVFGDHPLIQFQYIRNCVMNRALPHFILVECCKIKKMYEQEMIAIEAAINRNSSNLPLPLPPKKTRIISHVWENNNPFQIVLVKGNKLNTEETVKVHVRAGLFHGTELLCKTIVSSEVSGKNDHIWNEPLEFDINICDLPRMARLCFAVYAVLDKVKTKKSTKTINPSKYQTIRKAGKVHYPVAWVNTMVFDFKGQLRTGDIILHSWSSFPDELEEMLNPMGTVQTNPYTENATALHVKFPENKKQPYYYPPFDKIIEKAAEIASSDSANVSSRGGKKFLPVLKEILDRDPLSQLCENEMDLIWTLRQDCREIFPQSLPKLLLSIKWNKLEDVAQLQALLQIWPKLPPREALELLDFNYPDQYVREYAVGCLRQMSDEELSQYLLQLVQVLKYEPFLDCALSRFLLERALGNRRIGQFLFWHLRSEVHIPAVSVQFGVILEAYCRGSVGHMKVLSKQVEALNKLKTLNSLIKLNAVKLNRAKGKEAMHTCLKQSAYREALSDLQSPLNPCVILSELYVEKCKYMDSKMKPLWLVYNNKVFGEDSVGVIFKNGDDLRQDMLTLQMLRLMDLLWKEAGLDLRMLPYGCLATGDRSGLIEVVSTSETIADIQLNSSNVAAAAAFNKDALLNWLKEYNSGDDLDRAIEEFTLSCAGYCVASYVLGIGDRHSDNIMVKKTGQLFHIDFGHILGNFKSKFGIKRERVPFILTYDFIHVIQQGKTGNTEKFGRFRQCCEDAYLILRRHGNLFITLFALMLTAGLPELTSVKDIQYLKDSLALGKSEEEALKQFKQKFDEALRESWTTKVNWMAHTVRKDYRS

[16] = molecular target: Serine/threonine-protein kinase mTOR (Homo sapiens, UniProt P42345); experiment: Inhibition of N-terminal FLAG-tagged recombinant human mTOR (1362 to end residues)
[17] = AUC (0 to infinity) in Sprague-Dawley rat at 20 mg/kg, iv administered as single dose by HPLC analysis; assay type: ADME, organism-based; design: dose 20 mg/kg, time infinity, route intravenous; conditions: in vivo; how it was run: as §3
[18] = molecular target: PI3K p110 alpha/p85 alpha (Mus musculus) (UniProt P26450+P42337); experiment: Inhibition of full length recombinant mouse PI3K p110alpha/p85alpha at 1 uM relative to control; assay type: protein-complex assay; how it was run: as §4
[19] = molecular target: Serine-protein kinase ATM (Homo sapiens, UniProt Q13315); experiment: Inhibition of full length recombinant human ATM
Sequence of Serine-protein kinase ATM (Q13315 whole entry): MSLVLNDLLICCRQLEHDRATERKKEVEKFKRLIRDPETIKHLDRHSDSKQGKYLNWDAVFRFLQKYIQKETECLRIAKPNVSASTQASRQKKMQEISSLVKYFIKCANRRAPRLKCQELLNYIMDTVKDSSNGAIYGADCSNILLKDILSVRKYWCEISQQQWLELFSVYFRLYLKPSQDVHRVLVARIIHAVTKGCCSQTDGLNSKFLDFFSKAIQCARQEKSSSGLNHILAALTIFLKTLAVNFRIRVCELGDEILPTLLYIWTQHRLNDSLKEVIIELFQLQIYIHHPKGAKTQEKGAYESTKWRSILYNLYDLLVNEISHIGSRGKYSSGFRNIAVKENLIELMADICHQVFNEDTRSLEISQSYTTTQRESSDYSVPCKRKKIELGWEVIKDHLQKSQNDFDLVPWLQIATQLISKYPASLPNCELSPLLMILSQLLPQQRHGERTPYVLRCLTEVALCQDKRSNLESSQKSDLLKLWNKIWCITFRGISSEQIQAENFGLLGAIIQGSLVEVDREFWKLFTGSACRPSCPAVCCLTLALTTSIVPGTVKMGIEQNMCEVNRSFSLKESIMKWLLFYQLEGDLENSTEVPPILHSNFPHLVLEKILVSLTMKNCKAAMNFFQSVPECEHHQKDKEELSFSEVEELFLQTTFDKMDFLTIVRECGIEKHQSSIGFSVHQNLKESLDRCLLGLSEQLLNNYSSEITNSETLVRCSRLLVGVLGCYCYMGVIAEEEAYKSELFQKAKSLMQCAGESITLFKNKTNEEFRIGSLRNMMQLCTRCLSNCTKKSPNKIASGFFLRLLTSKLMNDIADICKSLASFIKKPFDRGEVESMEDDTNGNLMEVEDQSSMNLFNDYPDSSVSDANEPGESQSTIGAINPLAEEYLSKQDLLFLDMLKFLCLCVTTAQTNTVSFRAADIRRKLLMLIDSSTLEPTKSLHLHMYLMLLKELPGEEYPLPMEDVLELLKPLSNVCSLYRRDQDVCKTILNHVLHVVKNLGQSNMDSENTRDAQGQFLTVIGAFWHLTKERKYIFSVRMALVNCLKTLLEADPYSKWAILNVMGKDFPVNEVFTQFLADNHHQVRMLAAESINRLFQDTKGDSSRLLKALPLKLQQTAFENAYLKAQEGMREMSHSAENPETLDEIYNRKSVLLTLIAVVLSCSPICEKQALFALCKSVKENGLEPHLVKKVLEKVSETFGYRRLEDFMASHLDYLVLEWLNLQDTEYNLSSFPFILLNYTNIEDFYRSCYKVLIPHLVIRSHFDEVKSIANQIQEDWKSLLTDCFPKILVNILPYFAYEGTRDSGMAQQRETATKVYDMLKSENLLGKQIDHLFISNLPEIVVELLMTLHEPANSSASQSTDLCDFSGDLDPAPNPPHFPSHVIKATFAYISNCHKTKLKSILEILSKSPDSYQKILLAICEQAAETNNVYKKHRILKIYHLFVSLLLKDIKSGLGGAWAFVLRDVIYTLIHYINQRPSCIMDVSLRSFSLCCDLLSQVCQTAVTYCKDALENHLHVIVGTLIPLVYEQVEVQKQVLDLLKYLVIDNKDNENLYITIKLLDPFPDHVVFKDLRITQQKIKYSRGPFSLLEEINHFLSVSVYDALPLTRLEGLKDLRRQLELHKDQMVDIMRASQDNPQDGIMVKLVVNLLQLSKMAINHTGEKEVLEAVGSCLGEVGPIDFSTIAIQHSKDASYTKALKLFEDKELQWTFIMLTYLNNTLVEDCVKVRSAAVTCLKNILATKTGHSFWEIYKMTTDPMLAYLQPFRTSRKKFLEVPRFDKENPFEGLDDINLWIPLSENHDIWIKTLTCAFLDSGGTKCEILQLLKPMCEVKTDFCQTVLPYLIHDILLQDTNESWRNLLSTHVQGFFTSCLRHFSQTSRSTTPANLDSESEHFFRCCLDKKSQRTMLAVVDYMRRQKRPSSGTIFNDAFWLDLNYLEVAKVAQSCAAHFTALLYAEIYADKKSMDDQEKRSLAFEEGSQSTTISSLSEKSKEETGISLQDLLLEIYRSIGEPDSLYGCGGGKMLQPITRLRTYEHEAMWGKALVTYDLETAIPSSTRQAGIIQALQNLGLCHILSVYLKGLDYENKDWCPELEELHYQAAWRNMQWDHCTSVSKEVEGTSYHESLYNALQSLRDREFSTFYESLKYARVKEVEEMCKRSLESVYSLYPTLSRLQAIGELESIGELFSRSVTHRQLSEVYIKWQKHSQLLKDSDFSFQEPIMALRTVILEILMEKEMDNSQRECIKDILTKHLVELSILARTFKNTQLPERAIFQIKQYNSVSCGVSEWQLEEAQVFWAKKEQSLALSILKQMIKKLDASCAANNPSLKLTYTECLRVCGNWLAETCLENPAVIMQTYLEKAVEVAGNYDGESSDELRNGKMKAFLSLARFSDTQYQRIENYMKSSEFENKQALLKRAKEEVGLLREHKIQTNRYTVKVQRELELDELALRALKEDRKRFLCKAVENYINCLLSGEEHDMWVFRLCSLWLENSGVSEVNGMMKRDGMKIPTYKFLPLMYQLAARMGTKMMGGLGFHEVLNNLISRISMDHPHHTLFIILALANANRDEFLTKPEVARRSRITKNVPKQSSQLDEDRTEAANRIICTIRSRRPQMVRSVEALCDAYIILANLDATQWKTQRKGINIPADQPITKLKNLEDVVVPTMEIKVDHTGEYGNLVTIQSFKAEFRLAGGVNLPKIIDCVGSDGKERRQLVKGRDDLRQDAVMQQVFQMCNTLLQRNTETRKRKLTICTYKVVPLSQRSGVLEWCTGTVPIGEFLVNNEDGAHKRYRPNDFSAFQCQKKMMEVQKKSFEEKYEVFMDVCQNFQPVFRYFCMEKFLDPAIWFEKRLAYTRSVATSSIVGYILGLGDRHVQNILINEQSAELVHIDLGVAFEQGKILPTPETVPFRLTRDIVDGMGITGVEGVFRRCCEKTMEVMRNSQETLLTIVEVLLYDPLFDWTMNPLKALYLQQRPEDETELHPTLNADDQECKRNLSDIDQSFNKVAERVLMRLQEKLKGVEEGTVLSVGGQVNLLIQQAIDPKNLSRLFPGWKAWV

[20] = AUC (0 to infinity) in Sprague-Dawley rat at 20 mg/kg, po administered as single dose by HPLC analysis; assay type: ADME, organism-based; design: dose 20 mg/kg, route oral, time infinity; conditions: in vivo; how it was run: as §3
[21] = Volume of distribution at steady state in Sprague-Dawley rat at 20 mg/kg, iv administered as single dose by HPLC analysis; assay type: ADME, organism-based; conditions: in vivo, read-out: Vdss; how it was run: as §2
Homo sapiens [22] = organism: Homo sapiens; experiment: Inhibition of mTORC1 in human MDA-MB-231 cells assessed as reduction in S6 phosphorylation at Ser 240/244 residues at 0.25 to 0.5 uM by Western blot analysis; assay type: cell-based; how it was run: as §1

In the case of `N#CCN1CCC(n2c(=O)cnc3cnc4ccc(-c5ccc(N)nc5)cc4c32)CC1`, the inhibition (Homo sapiens [1]) is reported as “Active”, the inhibition (HeLa [2]) is reported as “Active” and the MRT inf [3] is reported as 16.3 h. The fraction unbound at 4 h, 4 µM [4] was 0.399, the “Vdss(app)” value (Rattus norvegicus) was 21.79 L/kg and the inhibition (HeLa [5]) was “Active”. The Cmax [6] was 807 ng/mL, the Activity (HeLa [7]) was “Active” and the Activity (Mus musculus [8]) was “Dose-dependent effect”. The inhibition (HeLa [9]) was “Active”, the inhibition (Homo sapiens [10]) was “Active” and the Activity (HeLa [11]) was “Active”. It also gave an inhibition (Mus musculus [12]) of 9%, an inhibition [13] of 9% and an IC50 (MDA-MB-231) of 100 nM. For the same molecule, the Activity (Mus musculus [14]) was “Non-Toxic”, the inhibition [15] was 7% and the IC50 [16] was 7 nM. The AUC(0-inf) [17] was 6560 ng·h/mL, the inhibition [18] was 17% and the IC50 [19] was 62 nM. For the same molecule, the AUC(0-inf) [20] was 2850 ng·h/mL, the Vd [21] was 16.7 L/kg and the inhibition (Homo sapiens [22]) was “Active”.

— ChEMBL document CHEMBL4020823, “Highly Selective, Potent, and Oral mTOR Inhibitor for Treatment of Cancer as Autophagy Inducer” (J Med Chem, 2018)
